Blank lines part the entries; values can stand above or below the compound they belong to. Active and inactive are the calls of the source. The rule behind the calls is not given here.
Assays:
[1] = Glutathione reactivity in pH 7.4 deuterated phosphate buffer assessed as reaction half life at 10 mg up to 10 mins in presence of 1.5 to 2 equiv of GSH by 1H NMR analysis; format: physicochemical
[2] = Drug level in pH 7.4 deuterated phosphate buffer treated with oridonin at 10 mg up to 10 mins in presence of 1.5 to 2 equiv of GSH by HRMS analysis
[3] = Glutathione reactivity in pH 7.4 deuterated phosphate buffer at 10 mg after 20 hrs in presence of 1.5 to 2 equiv of GSH by 1H NMR analysis
MDA-MB-231 [4] = assay: Antiproliferative activity against human MDA-MB-231 cells after 72 hrs by MTT assay; format: functional, cell-based
How it was run: (§1)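 MTT proliferation assay. Cells were seeded at 1 × 10^4 per well and exposed to DMSO or compound at 0.1, 0.33, 1.0, 3.3 and 10 μM for 72 h. MTT reagent was added, and OD at 560 nm was read after 1 h at 37°C. Each concentration was tested in quadruplicate wells.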

MCF7 = assay: Antiproliferative activity against human MCF7 cells after 72 hrs by MTT assay; format: functional, cell-based; how it was run: as §1
[5] = Antiproliferative activity against human LX2 cells by alamar blue assay; format: functional, cell-based; details: LX-2
[6] = Potency index, ratio of oridonin IC50 to compound IC50 for human LX2 cells; format: functional
[7] = Drug level in pH 7.4 deuterated phosphate buffer treated with (2R,3'S,3a'R,3a1'R,6a'R,7'S,11'S,11a'S)-7',11'-Dihydroxy-5',5',8',8'-tetramethyldecahydro-2'H-spiro[aziridine-2,15'-[6a,11a]-(epoxymethano)[3,3a1]ethanophenanthro[1,10-de][1,3]dioxin]-14'-one at 10 mg after 5 hrs in presence of 1.5 to 2 equiv of GSH by HRMS analysis
[8] = Stability in rat microsomes; format: ADME, Microsome
Plasma [9] = assay: Stability in rat plasma up to 5 hrs; format: ADME, cell-free
[10] = Stability in mouse microsomes; format: ADME, Microsome
[11] = Stability in human microsomes; format: ADME, Microsome
[12] = Glutathione reactivity in pH 7.4 deuterated phosphate buffer assessed as GSH adduct formation at 10 mg after 5 hrs in presence of 1.5 to 2 equiv of GSH by HRMS analysis
Plasma [13] = assay: Stability in mouse plasma up to 5 hrs; format: ADME, cell-free
Plasma [14] = assay: Stability in human plasma up to 5 hrs; format: ADME, cell-free
[15] = Glutathione reactivity in pH 7.4 deuterated phosphate buffer assessed as reaction half life at 10 mg up to 24 hrs in presence of 1.5 to 2 equiv of GSH by 1H NMR analysis; format: physicochemical; details: pH 7.4, 24 h
MDA-MB-231 [16] = assay: Antitumor activity against human MDA-MB-231 cells xenografted in nude mouse assessed as tumor growth inhibition at 10 mg/kg, ip daily for 10 days; format: functional, organism-based
How it was run: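 Orthotopic model: female nude mice, 6–8 weeks old. MDA-MB-231 cells (1.0 × 10^6 in PBS) were injected into the no. 3 mammary fat pad, and mice were randomized into 4 groups. Once tumors reached 80–100 mm3, mice received 10 or 15 mg/kg daily by intraperitoneal injection in DMSO vehicle. Tumor volume (0.5 × L × W2) and body weight were measured daily. Mean ± SEM.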

[17] = Toxicity in ip dosed ddYS mouse implanted with mouse ehrlich carcinoma cells administered once daily for 7 consecutive days measured for 40 days; format: organism-based; details: in vivo
[18] = Glutathione reactivity in pH 7.4 deuterated phosphate buffer assessed as GSH adduct formation at 10 mg up to 10 mins in presence of 1.5 to 2 equiv of GSH by HRMS analysis
[19] = Drug level in pH 7.4 deuterated phosphate buffer treated with (2R,3'S,3a'R,3a1'R,6a'R,7'S,11'S,11a'S)-1-Acryloyl-7',11'-dihydroxy-5',5',8',8'-tetramethyldecahydro-2'H-spiro[aziridine-2,15'-[6a,11a](epoxymethano)[3,3a1]ethanophenanthro[1,10-de][1,3]-dioxin]-14'-one at 10 mg after 1 hr in presence of 1.5 to 2 equiv of GSH by HRMS analysis

t1/2 ([1]; gsh, pH 7.4, 10 min): < 1 min
SMILES: C=C1C(=O)[C@@]23[C@@H]4OC(C)(C)O[C@@]25OC[C@@]2([C@H]([C@@H]5O)C(C)(C)CC[C@@H]2O)[C@@H]3CC[C@@H]14

SMILES: CC1(C)CC[C@H](O)[C@]23CO[C@@](O)([C@@H](O)[C@H]12)[C@]12C(=O)C(CSCC(NC(=O)CC[C@H](N)C(=O)O)C(=O)NCC(=O)O)[C@H](CC[C@@H]31)[C@H]2O (some centres undefined)
Drug metabolism [2]: Metabolite detected

SMILES: O=C(O)C1CN1 (centres undefined)
Drug metabolism [3]: Metabolite detected

Drug metabolism ([1]; in vitro, pH 7.4, 10 min): Metabolite_Detected
SMILES: C=C1C(=O)[C@]23[C@H](OC(=O)[C@H](C)N)[C@H]1CC[C@H]2[C@@]12CO[C@@]3(O)[C@@H](O)[C@@H]1C(C)(C)CC[C@@H]2O.O=C(O)C(F)(F)F

SMILES: C=CCNc1nc2c(s1)CC(C)(C)[C@H]1[C@H](O)[C@]3(O)OC[C@@]21[C@@H]1CC[C@@H]2[C@@H](O)[C@@]13C(=O)C21CN1C(=O)OCC1c2ccccc2-c2ccccc21 (some centres undefined)
Activity (MDA-MB-231 [4]): Active | Activity (MCF7): Active

SMILES: C=C1C(=O)[C@]23[C@H](O)[C@H]1CC[C@H]2[C@]12C=CCC(C)(C)[C@H]1[C@H](O)[C@]3(O)OC2
IC50 [5]: 0.49 µM | Ratio IC50 [6]: 10

SMILES: CCC(=O)N1CC12C(=O)[C@@]13[C@@H]4OC(C)(C)O[C@@]15OC[C@@]1([C@H]([C@@H]5O)C(C)(C)CC[C@@H]1O)[C@@H]3CC[C@H]42 (some centres undefined)
Activity (MDA-MB-231 [4]): inactive | Activity (MCF7): inactive

SMILES: CC1(C)O[C@@H]2[C@H]3CC[C@H]4[C@@]56CO[C@@](O1)([C@@H](O)[C@@H]5C(C)(C)CC[C@@H]6O)[C@@]24C(=O)C3(N)CSCC(NC(=O)CC[C@H](N)C(=O)O)C(=O)NCC(=O)O (some centres undefined)
Drug metabolism [7]: Metabolite detected

SMILES: C=CCNc1nc2c(s1)CC(C)(C)[C@H]1[C@H](O)[C@]3(O)OC[C@@]21[C@@H]1CC[C@@H]2[C@@H](O)[C@@]13C(=O)C21CN1 (some centres undefined)
Activity (MDA-MB-231 [4]): Active | Activity (MCF7): Active

SMILES: CC1(C)O[C@@H]2[C@H]3CC[C@H]4[C@@]56CO[C@@](O1)([C@@H](O)[C@@H]5C(C)(C)CC[C@@H]6O)[C@@]24C(=O)C31CN1 (some centres undefined)
Stability [8]: Stable | Stability (Plasma [9]): Stable | Stability [10]: Stable | Stability [11]: Stable | Drug metabolism [12]: Metabolite detected | Stability (Plasma [13]): Stable | Stability (Plasma [14]): Stable | t1/2 [15]: 4 to 6 h

SMILES: C=C1C(=O)[C@]23[C@H](O)[C@H]1CC[C@H]2[C@@]12CO[C@]3(O)[C@@H](O)[C@@H]1C(C)(C)CC[C@@H]2O [ORIDONIN]
Stability [8]: Stable | TGI (MDA-MB-231 [16]): Active | LD50 at 960 h [17]: 37.5 mg/kg | IC50 (MDA-MB-231 [4]; MDA-MB-231, 72 h): 29.4 µM | Stability (Plasma [9]): Stable | Stability [10]: Stable | Stability [11]: Stable | Drug metabolism [18]: Metabolite detected | Stability (Plasma [13]): Stable | IC50 (MCF7; MCF7, 72 h): 6.72 µM | half-life ([1]; deuterated phosphate buffer with glutathione (GSH), pH 7.4): < 1 min | Stability (Plasma [14]): Stable

SMILES: CC1(C)O[C@@H]2[C@H]3CC[C@H]4[C@@]56CO[C@@](O1)([C@@H](O)[C@@H]5C(C)(C)CC[C@@H]6O)[C@@]24C(=O)C31CN1C(=O)CCSC[C@H](NC(=O)CC[C@H](N)C(=O)O)C(=O)NCC(=O)O (some centres undefined)
Drug metabolism [19]: Metabolite detected

Reference: ChEMBL document CHEMBL4020844, “Regio- and Stereospecific Synthesis of Oridonin D-Ring Aziridinated Analogues for the Treatment of Triple-Negative Breast Cancer via Mediated Irreversible Covalent Warheads” (J Med Chem, 2018)
